Results taken from ChEMBL document CHEMBL2074208, “P-glycoprotein inhibition by glibenclamide and related compounds” (Pflugers Arch, 1999).
Values belong to the compound of their own block, whether it stands above or below them.

What was measured:
[1] = biological target: Multidrug resistance protein 1a (Rattus norvegicus) (UniProt Q6PSM0); experiment: TP_TRANSPORTER: increase in Colchicine intracellular accumulation (Colchicine: 0.035 uM, Vinblastine: 100 uM) in CC531mdr+ cells; format: functional, cell-based
Method in brief: (§1)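 CC531mdr+ monolayers were grown to confluence and kept colchicine-free for ≥12 h. They were preincubated 10 min at 37 °C in buffer A (pH 7.4) with inhibitor or 0.1% DMSO, then incubated 60 min in buffer A with [³H]colchicine (2.5 µCi/ml; 35 nM colchicine) plus the same additions. After an ice-cold wash, radioactivity was extracted with 0.1 N HNO₃ and counted. Accumulation is given as % of the no-inhibitor control; n≥3.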

[2] = biological target: T1, ATP-dependent translocase ABCB1 (Homo sapiens, UniProt P08183); experiment: TP_TRANSPORTER: increase in Colchicine intracellular accumulation (Colchicine: 0.0175 uM, Vinblastine: 100 uM) in CEM/VBL600 cells; format: functional, cell-based; conditions: cem/vbl600, 100 µM
Method in brief: (§2)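 1.5×10⁶ viable cells were preincubated 10 min at 37 °C with inhibitor or 0.1% DMSO. [³H]colchicine (final 1.25 µCi/ml; 17.5 nM) was added for 60 min at 37 °C. Cells were pelleted at 4 °C, washed ice-cold and counted by scintillation. Uptake is given as % of the no-inhibitor control; n≥3.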

[3] = biological target: Multidrug resistance protein 1a (Rattus norvegicus) (UniProt Q6PSM0); experiment: TP_TRANSPORTER: increase in Glibenclamide intracellular accumulation (Glibenclamide: 0.0525 uM, Vinblastine: 100 uM) in CC531mdr+ cells; format: functional, cell-based
Method in brief: (§3)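 Confluent CC531mdr+ monolayers, held colchicine-free ≥12 h, were preincubated 10 min at 37 °C in buffer A with inhibitor or 0.1% DMSO. They were then exposed 60 min to [³H]glibenclamide (2.5 µCi/ml; 52.5 nM glibenclamide) with inhibitor. After an ice-cold buffer wash, acid extraction (0.1 N HNO₃) and scintillation counting, uptake was expressed as % of the inhibitor-free control; n≥3.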

[4] = biological target: T1, ATP-dependent translocase ABCB1; experiment: TP_TRANSPORTER: inhibition of Azidopine photoaffinity labelling (Azidopine: 0.16 uM, BM-223: 100 uM) in membranes from CEM/VBL600 cells; conditions: cem/vbl600, 100 µM
[5] = biological target: Multidrug resistance protein 1a (Rattus norvegicus) (UniProt Q6PSM0); experiment: TP_TRANSPORTER: increase in Glibenclamide intracellular accumulation (Glibenclamide: 0.0525 uM, BM-223: 100 uM) in CC531mdr+ cells; format: functional, cell-based; method in brief: as §3
[6] = biological target: Multidrug resistance protein 1a (Rattus norvegicus) (UniProt Q6PSM0); experiment: TP_TRANSPORTER: increase in Colchicine intracellular accumulation (Colchicine: 0.035 uM, BM-223: 100 uM) in CC531mdr+ cells; format: functional, cell-based; method in brief: as §1
[7] = biological target: T1, ATP-dependent translocase ABCB1; experiment: TP_TRANSPORTER: increase in Colchicine intracellular accumulation (Colchicine: 0.0175 uM, BM-223: 100 uM) in CEM/VBL600 cells; format: functional, cell-based; conditions: cem/vbl600, 100 µM; method in brief: as §2
[8] = biological target: Multidrug resistance protein 1a (Rattus norvegicus) (UniProt Q6PSM0); experiment: TP_TRANSPORTER: increase in Colchicine intracellular accumulation (Colchicine: 0.035 uM, BM-208: 100 uM) in CC531mdr+ cells; format: functional, cell-based; method in brief: as §1
[9] = biological target: T1, ATP-dependent translocase ABCB1; experiment: TP_TRANSPORTER: increase in Colchicine intracellular accumulation (Colchicine: 0.0175 uM, BM-208: 100 uM) in CEM/VBL600 cells; format: functional, cell-based; conditions: cem/vbl600, 100 µM; method in brief: as §2
[10] = biological target: T1, ATP-dependent translocase ABCB1; experiment: TP_TRANSPORTER: inhibition of Azidopine photoaffinity labelling (Azidopine: 0.16 uM, BM-208: 100 uM) in membranes from CEM/VBL600 cells; conditions: cem/vbl600, 100 µM
[11] = biological target: Multidrug resistance protein 1a (Rattus norvegicus) (UniProt Q6PSM0); experiment: TP_TRANSPORTER: increase in Glibenclamide intracellular accumulation (Glibenclamide: 0.0525 uM, BM-208: 100 uM) in CC531mdr+ cells; format: functional, cell-based; method in brief: as §3
[12] = biological target: Multidrug resistance protein 1a (Rattus norvegicus) (UniProt Q6PSM0); experiment: TP_TRANSPORTER: increase in Colchicine intracellular accumulation (Colchicine: 0.035 uM, Glibenclamide: 100 uM) in CC531mdr+ cells; format: functional, cell-based; method in brief: as §1
[13] = biological target: T1, ATP-dependent translocase ABCB1; experiment: TP_TRANSPORTER: increase in Colchicine intracellular accumulation (Colchicine: 0.0175 uM, Glibenclamide: 100 uM) in CEM/VBL600 cells; format: functional, cell-based; conditions: cem/vbl600, 100 µM; method in brief: as §2

T1 sequence (P08183 whole entry): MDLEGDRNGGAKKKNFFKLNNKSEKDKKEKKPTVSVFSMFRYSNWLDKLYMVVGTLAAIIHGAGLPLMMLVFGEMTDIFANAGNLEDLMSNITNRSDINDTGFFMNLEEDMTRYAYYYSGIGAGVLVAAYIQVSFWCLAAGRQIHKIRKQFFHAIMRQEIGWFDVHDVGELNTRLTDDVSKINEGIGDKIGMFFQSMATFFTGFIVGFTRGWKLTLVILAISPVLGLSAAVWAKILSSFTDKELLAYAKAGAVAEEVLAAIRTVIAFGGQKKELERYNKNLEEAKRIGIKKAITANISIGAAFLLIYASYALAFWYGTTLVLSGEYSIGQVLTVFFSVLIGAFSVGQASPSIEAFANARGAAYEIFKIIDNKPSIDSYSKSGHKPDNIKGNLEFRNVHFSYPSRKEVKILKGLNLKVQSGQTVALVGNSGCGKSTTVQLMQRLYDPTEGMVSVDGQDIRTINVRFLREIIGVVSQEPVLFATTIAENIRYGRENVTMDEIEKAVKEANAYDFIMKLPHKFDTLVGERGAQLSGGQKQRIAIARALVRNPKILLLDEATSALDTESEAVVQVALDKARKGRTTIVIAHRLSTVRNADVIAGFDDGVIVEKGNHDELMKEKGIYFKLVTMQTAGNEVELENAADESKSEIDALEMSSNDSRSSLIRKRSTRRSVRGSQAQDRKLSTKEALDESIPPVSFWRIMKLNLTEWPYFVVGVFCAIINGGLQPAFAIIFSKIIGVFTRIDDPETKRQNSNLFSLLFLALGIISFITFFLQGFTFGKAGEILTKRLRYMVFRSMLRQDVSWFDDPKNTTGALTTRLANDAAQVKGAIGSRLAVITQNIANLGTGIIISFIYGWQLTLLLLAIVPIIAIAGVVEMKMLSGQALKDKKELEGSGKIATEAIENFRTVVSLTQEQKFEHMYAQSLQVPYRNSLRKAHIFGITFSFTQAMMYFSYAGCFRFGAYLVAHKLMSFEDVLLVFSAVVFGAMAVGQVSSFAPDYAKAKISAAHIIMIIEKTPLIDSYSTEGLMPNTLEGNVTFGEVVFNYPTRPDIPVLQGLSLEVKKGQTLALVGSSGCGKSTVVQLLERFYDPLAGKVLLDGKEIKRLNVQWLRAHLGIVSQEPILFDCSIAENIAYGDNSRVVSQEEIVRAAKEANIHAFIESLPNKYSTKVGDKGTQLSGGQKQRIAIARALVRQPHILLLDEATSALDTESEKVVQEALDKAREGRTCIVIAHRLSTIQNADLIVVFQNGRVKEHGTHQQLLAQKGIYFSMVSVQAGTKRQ
Multidrug resistance protein 1a (Rattus norvegicus), sequence (Q6PSM0 as listed by the source): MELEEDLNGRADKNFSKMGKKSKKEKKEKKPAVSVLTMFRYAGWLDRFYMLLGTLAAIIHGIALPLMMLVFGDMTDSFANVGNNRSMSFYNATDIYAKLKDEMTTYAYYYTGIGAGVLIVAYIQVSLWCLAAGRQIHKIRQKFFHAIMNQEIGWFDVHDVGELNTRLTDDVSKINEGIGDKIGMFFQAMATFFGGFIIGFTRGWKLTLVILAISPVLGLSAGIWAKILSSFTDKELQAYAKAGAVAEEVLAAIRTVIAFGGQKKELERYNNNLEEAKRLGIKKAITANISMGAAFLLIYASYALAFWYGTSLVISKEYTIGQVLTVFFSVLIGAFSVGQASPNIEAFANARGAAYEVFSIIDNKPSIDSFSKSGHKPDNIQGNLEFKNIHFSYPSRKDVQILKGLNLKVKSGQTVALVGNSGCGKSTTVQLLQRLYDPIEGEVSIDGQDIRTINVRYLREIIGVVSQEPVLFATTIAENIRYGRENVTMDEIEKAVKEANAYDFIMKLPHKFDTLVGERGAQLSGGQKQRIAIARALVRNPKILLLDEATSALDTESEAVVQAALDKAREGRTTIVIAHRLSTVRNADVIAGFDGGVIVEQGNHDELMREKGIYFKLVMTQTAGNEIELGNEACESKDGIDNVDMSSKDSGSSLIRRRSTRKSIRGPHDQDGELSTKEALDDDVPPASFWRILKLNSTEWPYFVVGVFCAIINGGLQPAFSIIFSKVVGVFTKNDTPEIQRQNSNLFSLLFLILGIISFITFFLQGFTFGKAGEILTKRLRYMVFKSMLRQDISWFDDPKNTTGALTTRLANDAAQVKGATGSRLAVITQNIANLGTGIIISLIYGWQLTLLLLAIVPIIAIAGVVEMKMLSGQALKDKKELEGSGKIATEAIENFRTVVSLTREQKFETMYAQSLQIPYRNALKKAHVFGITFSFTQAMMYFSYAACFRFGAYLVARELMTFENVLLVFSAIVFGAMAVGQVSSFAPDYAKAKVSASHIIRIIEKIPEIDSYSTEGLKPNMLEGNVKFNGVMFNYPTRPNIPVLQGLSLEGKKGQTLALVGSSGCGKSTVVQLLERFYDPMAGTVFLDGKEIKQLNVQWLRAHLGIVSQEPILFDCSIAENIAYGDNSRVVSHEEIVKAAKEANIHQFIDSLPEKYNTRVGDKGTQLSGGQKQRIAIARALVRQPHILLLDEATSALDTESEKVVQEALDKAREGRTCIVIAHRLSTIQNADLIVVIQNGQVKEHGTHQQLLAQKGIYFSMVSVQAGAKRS

SMILES: COc1ccc(Cl)cc1C(=O)NCCc1ccc(S(=O)(=O)N/C(=N/C#N)NC2CCC(C)CC2)cc1 (centres undefined)
Activity [4]: inhibitor [+]
Activity [5]: inhibitor [+]
Activity [6]: inhibitor [+]
Activity [7]: inhibitor [+]

SMILES: COc1ccc(Cl)cc1C(=O)NCCc1ccc(S(=O)(=O)N/C(=N/C#N)NC2CCCCC2)cc1
Activity [8]: inhibitor [+]
Activity [9]: inhibitor [+]
Activity [10]: inhibitor [+]
Activity [11]: inhibitor [+]

Other lines, results leading:

Activity [1]: inhibitor [+]
Activity [2]: inhibitor [+]
Activity [3]: inhibitor [+]
SMILES: CC[C@]1(O)C[C@@H]2CN(CCc3c([nH]c4ccccc34)[C@@](C(=O)OC)(c3cc4c(cc3OC)N(C)[C@H]3[C@@](O)(C(=O)OC)[C@H](OC(C)=O)[C@]5(CC)C=CCN6CC[C@]43[C@@H]65)C2)C1 [VINBLASTINE]

Activity [12]: inhibitor [+]
Activity [13]: inhibitor [+]
SMILES: COc1ccc(Cl)cc1C(=O)NCCc1ccc(S(=O)(=O)NC(=O)NC2CCCCC2)cc1 [GLYBURIDE]

Activity [3]: inhibitor [+]
SMILES: COc1ccc(CCN(C)CCCC(C#N)(c2ccc(OC)c(OC)c2)C(C)C)cc1OC (centres undefined)
